According to ChEMBL document CHEMBL1124215, “Improved delivery through biological membranes. 26. Design, synthesis, and pharmacological activity of a novel chemical delivery system for beta-adrenergic blocking agents” (1988):
The source made the active and inactive calls. The calls are words filed in the database; no cut-off is given here.

Tests used:
Oryctolagus cuniculus [1] = test: Percentage change of IOP in rabbits after 6 hr administration (1%) of compound; assay type: functional
In short: (§1)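 Rabbits received 1% or 2.5% drug solution in pH 7.4 buffer or saline in both eyes, at least four per group. A control group of at least three rabbits received carrier only. IOP was read by pneumatonometer in unrestrained, unanesthetized animals after one drop of 0.5% propacaine diluted 1:2 with saline. Readings were taken at 30 and 60 min and at 2–8 h. Values are mean ± SE, with significance by Student's t test.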

Oryctolagus cuniculus [2] = test: Percentage change of IOP in rabbits after 8 hr administration (1%) of compound; assay type: functional; in short: as §1
Oryctolagus cuniculus [3] = test: Percentage change of IOP in rabbits after 2 hr administration (1%) of compound; assay type: functional
In short: (§2)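 IOP was read by pneumatonometer in unrestrained, unanesthetized rabbits after local propacaine drops. Drug was given as a 1% or 2.5% solution in pH 7.4 buffer or saline to both eyes, at least four rabbits per group; controls (at least three) received carrier only. Readings were taken at 30 and 60 min and at 2, 3, 4, 6 and 8 h. Values are mean ± SE; Student's t test.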

Oryctolagus cuniculus [4] = test: Percentage change of IOP in rabbits after 30 min administration (1%) of compound; assay type: functional; in short: as §1
Oryctolagus cuniculus [5] = test: Percentage change of IOP in rabbits after 3h administration (1%) of compound; assay type: functional; in short: as §1
Oryctolagus cuniculus [6] = test: Percentage change of IOP in rabbits after 4 hr administration (1%) of compound; assay type: functional; in short: as §1
Oryctolagus cuniculus [7] = test: Percentage change of IOP in rabbits after 5 hr administration (1%) of compound; assay type: functional; in short: as §1
Oryctolagus cuniculus [8] = test: Percentage change of IOP in rabbits after 0 min administration (1%) of compound; assay type: functional; in short: as §2
Oryctolagus cuniculus [9] = test: Percentage change of IOP in rabbits after 1 hr administration (1%) of compound; assay type: functional; in short: as §2
Oryctolagus cuniculus [10] = test: Effect on IOP of rabbits 0 min after administration (1%); assay type: functional; in short: as §2
Oryctolagus cuniculus [11] = test: Effect on IOP of rabbits 1 hr after administration (1%); assay type: functional; in short: as §2
Oryctolagus cuniculus [12] = test: Effect on IOP of rabbits 2 hr after administration (1%); assay type: functional; in short: as §2
Oryctolagus cuniculus [13] = test: Effect on IOP of rabbits 30 mins after administration (1%); assay type: functional; in short: as §2
Oryctolagus cuniculus [14] = test: Effect on IOP of rabbits 3h after administration (1%); assay type: functional; in short: as §2
Oryctolagus cuniculus [15] = test: Effect on IOP of rabbits 4 hr after administration (1%); assay type: functional; in short: as §2
Oryctolagus cuniculus [16] = test: Effect on IOP of rabbits 5 hr after administration (1%); assay type: functional
Oryctolagus cuniculus [17] = test: Effect on IOP of rabbits 6 hr after administration (1%); assay type: functional; in short: as §2
Oryctolagus cuniculus [18] = test: Concentration of propranolone oxime in cornea of rabbit after 120 min administration of compound; N/A= no oxime can be present after administration of propranolone hydrochloride; assay type: functional, organism-based
In short: (§3)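 Adult male New Zealand albino rabbits (2.5–3.5 kg), at least four per time point. 100 µL of a 1% solution in saline was instilled topically into both eyes. Animals were killed at 30, 60 or 120 min. Cornea and iris-ciliary body were homogenized in methanol to 10% homogenates and deproteinized by centrifugation. Aqueous humor was analysed undiluted. HPLC was calibrated against spiked control-rabbit tissue. Values are mean ± SE, µg/g.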

Oryctolagus cuniculus [19] = test: Concentration of propranolone oxime in cornea of rabbit after 30 min administration of compound; N/A= no oxime can be present after administration of propranolone hydrochloride; assay type: functional, organism-based; in short: as §3
Oryctolagus cuniculus [20] = test: Concentration of propranolone oxime in cornea of rabbit after 60 min administration of compound; N/A= no oxime can be present after administration of propranolone hydrochloride; assay type: functional, organism-based; in short: as §3
Oryctolagus cuniculus [21] = test: Concentration of propranolone oxime in iris-ciliary body of rabbit after 120 min administration of compound; N/A= no oxime can be present after administration of propranolone hydrochloride; assay type: functional, organism-based; in short: as §3
Oryctolagus cuniculus [22] = test: Concentration of propranolone oxime in iris-ciliary body of rabbit after 30 min administration of compound; N/A= no oxime can be present after administration of propranolone hydrochloride; assay type: functional, organism-based; in short: as §3
Oryctolagus cuniculus [23] = test: Concentration of propranolone oxime in iris-ciliary body of rabbit after 60 min administration of compound; N/A= no oxime can be present after administration of propranolone hydrochloride; assay type: functional, organism-based; in short: as §3
Oryctolagus cuniculus [24] = test: Concentration in aqueous humor of rabbit after 30 min administration of compound; assay type: functional, organism-based; settings: Aqueous humor of eyeball; in short: as §3
Oryctolagus cuniculus [25] = test: Concentration in aqueous humor of rabbit after 60 min administration of compound; assay type: functional, organism-based; settings: Aqueous humor of eyeball; in short: as §3
Oryctolagus cuniculus [26] = test: Percentage change of IOP in rabbits after 60 min administration (1%) of compound; assay type: functional; in short: as §1
Oryctolagus cuniculus [27] = test: Percentage change of IOP in rabbits after 60 min administration (2.5%) of compound; assay type: functional; in short: as §1
Oryctolagus cuniculus [28] = test: Percentage change of IOP in rabbits after 6 hr administration (2.5%) of compound; assay type: functional; in short: as §1
Oryctolagus cuniculus [29] = test: Percentage change of IOP in rabbits after 8 hr administration (2.5%) of compound; assay type: functional; in short: as §1
Oryctolagus cuniculus [30] = test: Percentage change of IOP in rabbits after 2 hr administration (2.5%) of compound; assay type: functional; in short: as §2
Oryctolagus cuniculus [31] = test: Percentage change of IOP in rabbits after 30 min administration (2.5%) of compound; assay type: functional; in short: as §1
Oryctolagus cuniculus [32] = test: Percentage change of IOP in rabbits after 3h administration (2.5%) of compound; assay type: functional; in short: as §1
Oryctolagus cuniculus [33] = test: Percentage change of IOP in rabbits after 0 min administration (2.5%) of compound; assay type: functional; in short: as §2
Oryctolagus cuniculus [34] = test: Concentration in cornea of rabbit after 30 min administration of compound; assay type: functional, organism-based; in short: as §3
Oryctolagus cuniculus [35] = test: Concentration in cornea of rabbit after 60 min administration of compound; assay type: functional, organism-based; in short: as §3
Oryctolagus cuniculus [36] = test: Concentration in iris-ciliary body of rabbit after 30 min administration of compound; assay type: functional, organism-based; in short: as §3
Oryctolagus cuniculus [37] = test: Concentration of propranolone oxime in aqueous humor of rabbit after 120 min administration of compound; N/A= no oxime can be present after administration of propranolone hydrochloride; assay type: functional, organism-based; settings: Aqueous humor of eyeball; in short: as §3
Oryctolagus cuniculus [38] = test: Concentration of propranolone oxime in aqueous humor of rabbit after 30 min administration of compound; N/A= no oxime can be present after administration of propranolone hydrochloride; assay type: functional, organism-based; settings: Aqueous humor of eyeball; in short: as §3
Oryctolagus cuniculus [39] = test: Effect on IOP of rabbits 0 min after administration (2.5%); assay type: functional; in short: as §2
Oryctolagus cuniculus [40] = test: Effect on IOP of rabbits 2 hr after administration (2.5%); assay type: functional; in short: as §2
Oryctolagus cuniculus [41] = test: Effect on IOP of rabbits 30 mins after administration (2.5%); assay type: functional; in short: as §2
Oryctolagus cuniculus [42] = test: Effect on IOP of rabbits 3h after administration (2.5%); assay type: functional; in short: as §2
Oryctolagus cuniculus [43] = test: Effect on IOP of rabbits 4 hr after administration (2.5%); assay type: functional; in short: as §2
Oryctolagus cuniculus [44] = test: Effect on IOP of rabbits 60 mins after administration (2.5%); assay type: functional; in short: as §2
Oryctolagus cuniculus [45] = test: Effect on IOP of rabbits 6 hr min after administration (1%); assay type: functional; in short: as §2
Oryctolagus cuniculus [46] = test: Effect on IOP of rabbits 6 hr min after administration (2.5%); assay type: functional; in short: as §2
Oryctolagus cuniculus [47] = test: Effect on IOP of rabbits 8 hr min after administration (1%); assay type: functional; in short: as §2
Oryctolagus cuniculus [48] = test: Effect on IOP of rabbits 8 hr min after administration (2.5%); assay type: functional; in short: as §2
Oryctolagus cuniculus [49] = test: Concentration of propranolone oxime in aqueous humor of rabbit after 60 min administration of compound; N/A= no oxime can be present after administration of propranolone hydrochloride; assay type: functional, organism-based; settings: Aqueous humor of eyeball; in short: as §3
Oryctolagus cuniculus [50] = test: Percentage change of IOP in rabbits after 4 hr administration (2.5%) of compound; assay type: functional; in short: as §1
Oryctolagus cuniculus [51] = test: Effect on IOP of rabbits 60 min after administration (1%); assay type: functional; in short: as §2

## CC(C)(C)NC[C@H](O)COc1nsnc1N1CCOCC1 (stereo in doubt; 1b) [TIMOLOL]
Oryctolagus cuniculus [1]
  Change: 12.4%
Oryctolagus cuniculus [2]
  Change: >9.8%
Oryctolagus cuniculus [3]
  Change: 6.78%
Oryctolagus cuniculus [4]
  Change: >-10.93%
Oryctolagus cuniculus [5]
  Change: 14.3%
Oryctolagus cuniculus [6]
  Change: 14.8%
Oryctolagus cuniculus [7]
  Change: 16.9%
Oryctolagus cuniculus [8]
  Change: 0%
Oryctolagus cuniculus [9]
  Change: 6.65%
Oryctolagus cuniculus [10]
  IOP: 29.19 mmHg
Oryctolagus cuniculus [11]
  IOP: 27.25 mmHg
Oryctolagus cuniculus [12]
  IOP: 27.21 mmHg
Oryctolagus cuniculus [13]
  IOP: 26 mmHg
Oryctolagus cuniculus [14]
  IOP: 25 mmHg
Oryctolagus cuniculus [15]
  IOP: 24.88 mmHg
Oryctolagus cuniculus [16]
  IOP: 24.25 mmHg
Oryctolagus cuniculus [17]
  IOP: 25.58 mmHg

## CC(C)NCC(O)COc1cccc2ccccc12 (stereo not drawn) [PROPRANOLOL]
Oryctolagus cuniculus [18]
  Concentration: inactive
Oryctolagus cuniculus [19]
  Concentration: inactive
Oryctolagus cuniculus [20]
  Concentration: inactive
Oryctolagus cuniculus [21]
  Concentration: inactive
Oryctolagus cuniculus [22]
  Concentration: inactive
Oryctolagus cuniculus [23]
  Concentration: inactive
Oryctolagus cuniculus [24]
  Concentration: 1.3 µg/g
Oryctolagus cuniculus [25]
  Concentration: 0.3 µg/g
Oryctolagus cuniculus [26]
  Change: >-10.39%
Oryctolagus cuniculus [27]
  Change: >9.84%
Oryctolagus cuniculus [1]
  Change: -5.84%
Oryctolagus cuniculus [28]
  Change: 0%
Oryctolagus cuniculus [2]
  Change: -1.95%
Oryctolagus cuniculus [29]
  Change: -0.79%
Oryctolagus cuniculus [3]
  Change: -5.52%
Oryctolagus cuniculus [30]
  Change: 1.18%
Oryctolagus cuniculus [4]
  Change: >-9.1%
Oryctolagus cuniculus [31]
  Change: >8.66%
Oryctolagus cuniculus [5]
  Change: -11.04%
Oryctolagus cuniculus [32]
  Change: 1.18%
Oryctolagus cuniculus [6]
  Change: -8.44%
Oryctolagus cuniculus [8]
  Change: 0%
Oryctolagus cuniculus [33]
  Change: 0%
Oryctolagus cuniculus [34]
  Concentration: 47.1 µg/g
Oryctolagus cuniculus [35]
  Concentration: 14.5 µg/g
Oryctolagus cuniculus [36]
  Concentration: 8.1 µg/g
Oryctolagus cuniculus [37]
  Concentration: inactive
Oryctolagus cuniculus [38]
  Concentration: inactive
Oryctolagus cuniculus [39]
  IOP: 25.4 mmHg
Oryctolagus cuniculus [10]
  IOP: 30.8 mmHg
Oryctolagus cuniculus [12]
  IOP: 29.1 mmHg
Oryctolagus cuniculus [40]
  IOP: 25.7 mmHg
Oryctolagus cuniculus [13]
  IOP: 29 mmHg
Oryctolagus cuniculus [41]
  IOP: 27.6 mmHg
Oryctolagus cuniculus [14]
  IOP: 27.4 mmHg
Oryctolagus cuniculus [42]
  IOP: 25.7 mmHg
Oryctolagus cuniculus [15]
  IOP: 28.2 mmHg
Oryctolagus cuniculus [43]
  IOP: 25.6 mmHg
Oryctolagus cuniculus [44]
  IOP: 27.9 mmHg
Oryctolagus cuniculus [45]
  IOP: 29 mmHg
Oryctolagus cuniculus [46]
  IOP: 25.4 mmHg
Oryctolagus cuniculus [47]
  IOP: 30.2 mmHg
Oryctolagus cuniculus [48]
  IOP: 25.2 mmHg
Oryctolagus cuniculus [49]
  Concentration: inactive
Oryctolagus cuniculus [50]
  Change: 0.79%
Oryctolagus cuniculus [51]
  IOP: 27.6 mmHg
